# Assays:
# Nucleic Acid = test: Inhibition of telomerase by TRAP assay; type: nucleic-acid assay, Homo sapiens
# Outline: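 Human telomerase activity measured with a commercially available telomeric repeat amplification protocol (TRAP) kit. The value is the concentration giving 50% inhibition (telIC50). An internal reference telomerase inhibitor (BSU-1021) was run in the same assay.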
# MCF7 = test: Inhibition of human MCF7 cell growth at 100 uM relative to control; type: functional; settings: values are per cent of control
# NCI-H460 = test: Inhibition of human NCI-H460 cell growth at 100 uM relative to control; type: functional; settings: values are per cent of control
# SF-268 = test: Inhibition of human SF268 cell growth at 100 uM relative to control; type: functional; settings: values are per cent of control
SMILES,IC50 (Nucleic Acid),"growth, % of control at 100 µM (MCF7)","growth, % of control at 100 µM (NCI-H460)","growth, % of control at 100 µM (SF-268)"
CN(C)CCSc1ccc(-c2cc(-c3ccc(SCCN(C)C)cc3)ncn2)cc1,> 40 µM,,,
CCN(CC)CCSc1ccc(-c2cc(-c3ccc(SCCN(CC)CC)cc3)ncn2)cc1,,83%,98%,85%
OCCSc1ccc(-c2cc(-c3ccc(SCCO)cc3)ncn2)cc1,,97%,99%,119%
c1nc(-c2ccc(SCCN3CCCCC3)cc2)cc(-c2ccc(SCCN3CCCCC3)cc2)n1,> 40 µM,68%,98%,79%
CN(C)CCNC(=O)c1ccc(-c2cc(-c3ccc(C(=O)NCCN(C)C)cc3)ncn2)cc1,> 40 µM,96%,100%,108%
c1nc(-c2ccc(SCCN3CCOCC3)cc2)cc(-c2ccc(SCCN3CCOCC3)cc2)n1,,95%,96%,102%
COCCSc1ccc(-c2cc(-c3ccc(SCCOC)cc3)ncn2)cc1,> 40 µM,33%,94%,106%
CCN(CC)CCNC(=O)c1ccc(-c2cc(-c3ccc(C(=O)NCCN(CC)CC)cc3)ncn2)cc1,10 µM,,,
O=C(NCCO)c1ccc(-c2cc(-c3ccc(C(=O)NCCO)cc3)ncn2)cc1,,83%,104%,104%

# Reference: ChEMBL document CHEMBL1146008, “Design, synthesis, and evaluation of novel biarylpyrimidines: a new class of ligand for unusual nucleic acid structures” (J Med Chem, 2006)
